The text below walks through data of ChEMBL document CHEMBL3232933, “Pyrazole-5-carboxamides, novel inhibitors of receptor for advanced glycation end products (RAGE)” (Eur J Med Chem, 2014).

The source made the active and inactive calls. No cut-off for these calls is given here.

The target in series [1] is T1, Advanced glycosylation end product-specific receptor (Homo sapiens, UniProt Q15109). The series is described as follows: Inhibition of biotinylated human RAGE assessed as bound amyloid beta level at 20 uM after 60 mins by ELISA relative to control. The method in brief:
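Biotinylated human RAGE (1 µg), Aβ1-42 oligomers (aged in PBS for 24 h at 4 °C) and compound at a single fixed level were co-incubated in TBS-T with 2.5% BSA on streptavidin plates for 60 min at ambient temperature. Bound Aβ was detected with HRP-4G8, TMB and A450. % inhibition is given as mean ± SD of duplicate experiments.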

Series [2] has as its target T1, Advanced glycosylation end product-specific receptor. The series is described as follows: Inhibition of biotinylated human RAGE assessed as bound amyloid beta level after 60 mins by ELISA. A general note: ELISA stands for enzyme-linked immunosorbent assay.
Series [3] in a line: Kinetic solubility of the compound in PBS at pH 7.4 by nephelometric analysis. The class given is physicochemical. The conditions noted are these: read-out: Kinetic_solubility. The essentials:
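Kinetic solubility was measured on the HCl salt, added from a DMSO stock, in triplicate experiments.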

The nature of series [4]: AUC in Sprague-Dawley rat at 2 mg/kg, iv. The class given is ADME, organism-based. Further details: dose 2 mg/kg, route intravenous. The conditions noted are these: plasma.
Series [5] relates to Mus musculus. Kind of series: Antialzheimer activity in ICR mouse injected with human amyloid beta (1 to 42) assessed as reduction of human amyloid beta (1 to 42) level in brain at 25 mg/kg, ip administered 20 mins prior to human amyloid beta (1 to 42) injection measured after 30 mins relative to control. The following applies: route intraperitoneal. In kind it is functional. Further details: scale not given: the % may be the effect or the level left. The essentials:
(§1)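 Male ICR mice, 3 months old (25 g, n = 4), got one i.p. dose of 25 mg/kg or vehicle. After 20 min, human Aβ1-42 in PBS was injected into the tail vein and circulated for 30 min. Human Aβ was then measured in brain extracts and plasma. Values are means ± SD.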

The test system of series [6] is Mus musculus. Kind of series: Antialzheimer activity in ICR mouse injected with human amyloid beta (1 to 42) assessed as increase in human amyloid beta (1 to 42) level in plasma at 25 mg/kg, ip administered 20 mins prior to human amyloid beta (1 to 42) injection measured after 30 mins relative to control. The class given is functional. The conditions noted are these: route intraperitoneal. The essentials: as §1

T1 sequence (Q15109 whole entry): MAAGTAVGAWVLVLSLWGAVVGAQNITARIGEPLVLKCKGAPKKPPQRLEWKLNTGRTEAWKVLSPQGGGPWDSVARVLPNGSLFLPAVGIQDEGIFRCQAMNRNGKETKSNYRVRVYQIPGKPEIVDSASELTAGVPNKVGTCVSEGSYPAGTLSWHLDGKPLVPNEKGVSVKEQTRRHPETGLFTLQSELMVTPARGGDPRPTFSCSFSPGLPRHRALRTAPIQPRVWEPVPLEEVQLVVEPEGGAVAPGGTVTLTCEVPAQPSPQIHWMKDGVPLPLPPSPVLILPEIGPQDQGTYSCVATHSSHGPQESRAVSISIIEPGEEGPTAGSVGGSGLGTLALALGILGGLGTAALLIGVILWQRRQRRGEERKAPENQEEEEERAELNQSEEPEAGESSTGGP

For orientation: inhibition means the percentage by which the read-out fell short of the control. Consider `CCCCOc1cc(OCCCN(CC)CC)ccc1NC(=O)c1cc(-c2ccc(Oc3cccc(F)c3)cc2)nn1C`, for which, in series [1], the inhibition was 37%.

As to `CCCCOc1cc(OCCCN(CC)CC)ccc1NC(=O)c1cc(-c2ccc(Oc3ccc(C(C)(C)C)cc3)cc2)nn1C`, the inhibition entry in series [1] was “inactive”.

For `CCN(CC)CCCOc1ccc(NC(=O)c2cc(-c3ccc(Oc4ccc(Cl)cc4)cc3)nn2C)cc1`, the inhibition in series [1] turned out to be 33.8%. Usually IC50 stands for the concentration needed to halve the response being measured. With `CCCCOc1cc(OCCCN(CC)CC)ccc1NC(=O)c1cc(-c2ccc(Oc3ccccc3)cc2)nn1C`, the IC50 in series [2] worked out at 5.4 µM. Also, the inhibition in series [1] was determined as 77%. With `CCCCOc1cc(OCCCN(CC)CC)ccc1NC(=O)c1cc(-c2ccc(Oc3ccc(OC)c(F)c3)cc2)nn1C`, the inhibition in series [1] stood at 34.1%. Take `CCCCOc1cc(OCCCN(CC)CC)ccc1NC(=O)c1cc(-c2ccc(OC)cc2)n[nH]1`: the inhibition result in series [1] was “inactive”. Consider `CCN(CC)CCOc1cccc(Nc2nc(-c3ccc(Cl)cc3)cc(-c3ccc(Cl)cc3)n2)c1.Cl`, for which the solubility kinetic in series [3] came to 16.5 µM. The term AUC denotes concentration integrated over time. In series [4], `CCN(CC)CCOc1cccc(Nc2nc(-c3ccc(Cl)cc3)cc(-c3ccc(Cl)cc3)n2)c1` yielded an AUC of 10600 ng·h/mL.

Regarding `CCCCOc1cc(OCCCN(CC)CC)ccc1NC(=O)c1cc(-c2ccc(Oc3ccccn3)cc2)nn1C`, the IC50 in series [2] was 18.9 µM. In series [1], the inhibition turned out to be 52.6%. Turning to `CCCCOc1cc(OCCCN(CC)CC)ccc1NC(=O)c1cc(-c2ccc(Oc3ccc(Cl)cc3)cc2)no1`, in series [1], the inhibition turned out to be 32.1%. Still for that read-out and setting: then `CCCCOc1cc(OCCCN(CC)CC)ccc1NC(=O)c1cc(-c2ccc(Oc3ccc(Cl)cc3)cc2)n(CCC)n1`, with 45.7%. Still for that read-out and setting: then `CCN(CC)CCCOc1ccc(NC(=O)c2cc(-c3ccc(OC)cc3)nn2C)cc1`, with 20.5%; and `CCCCOc1cc(OCCCN(CC)CC)ccc1NC(=O)c1cc(-c2ccc(Oc3ccc(Cl)cc3)cc2)nn1CCCC`, with “inactive”; and `CCCCOc1cc(OCCCN(CC)CC)ccc1NC(=O)c1cc(-c2ccc(Oc3ccc(Cl)cc3)cc2)nn1CCC`, with 44.6%. Take `CCCCOc1cc(OCCCN(CC)CC)ccc1NC(=O)c1cc(-c2ccc(Oc3ccc(OC)cc3)cc2)nn1C`: in series [2], the IC50 worked out at 7.8 µM. Moreover, in series [1], the inhibition came out at 74.2%. As for `CCCCOc1cc(OCCCN(CC)CC)ccc1NC(=O)c1cc(-c2ccc(Oc3ccc(F)cc3)cc2)nn1C` [listing 1 of 2 here], the Activity is given as 37.86% with Mus musculus [5] and 4.01% in the series on Mus musculus [6]. For the same compound, in series [4], the AUC came out at 8560 ng·h/mL. Turning to `CCCCOc1cc(OCCCN(CC)CC)ccc1NC(=O)c1cc(-c2ccc(Oc3ccc(Cl)cc3)cc2)n(CCCC)n1`, the inhibition in series [1] is 36%. `CCCCOc1cc(OCCCN(CC)CC)ccc1NC(=O)c1cc(-c2ccc(Oc3ccc(C(F)(F)F)cc3)cc2)nn1C`: in series [2], the IC50 came to 1.9 µM. Besides, in series [1], the inhibition amounted to 83.1%. Turning to `CCCCOc1cc(OCCCN(CC)CC)ccc1NC(=O)c1cc(-c2ccc(Oc3ccccc3F)cc2)nn1C`, in series [1], the inhibition turned out to be 29.5%. Same read-out and setting: then `CCN(CC)CCOc1ccc(NC(=O)c2cc(-c3ccc(Oc4ccc(Cl)cc4)cc3)nn2C)cc1`, with 27%. Regarding `CCN(CC)CCOc1ccc(NC(=O)c2cc(-c3ccc(OC)cc3)nn2C)cc1`, the inhibition in series [1] came to 20.5%. Still for that read-out and setting: the value for `CCCCOc1cc(OCCCN(CC)CC)ccc1NC(=O)c1cc(-c2ccc(Oc3ccc(F)c(F)c3)cc2)nn1C` was 19.9%; that for `CCCCOc1cc(OCCCN(CC)CC)ccc1NC(=O)c1cc(-c2ccc(Oc3ccc(Cl)cc3)cc2)nn1CC` was 44.7%. The same measure, in the same setting: then `CCCCn1nc(-c2ccc(Oc3ccc(Cl)cc3)cc2)cc1C(=O)Nc1ccc(OCCCN(CC)CC)cc1`, with 41.4%. Consider `CCCCOc1cc(OCCCN(CC)CC)ccc1NC(=O)c1cc(-c2ccc(OC3CCCCC3)cc2)nn1C`, for which, in series [2], the IC50 was found to be 2.5 µM. For the same compound, the inhibition in series [1] worked out at 76%. Consider `CCCCOc1cc(OCCCN(CC)CC)ccc1NC(=O)c1cc(-c2ccc(Oc3ccc(F)cc3)cc2)nn1C.Cl`, for which the solubility kinetic in series [3] stood at 80.3 µM. As to `CCCCOc1cc(OCCCN(CC)CC)ccc1NC(=O)c1cc(-c2ccc(Oc3ccc(F)cc3)cc2)nn1C` [listing 2 of 2 here], in series [1], the inhibition came to 79.3%. For the compound `CCCCOc1cc(OCCCN(CC)CC)ccc1NC(=O)c1cc(-c2ccc(Oc3ccc(OC)c(Cl)c3)cc2)nn1C`, the IC50 in series [2] turned out to be 5.3 µM. Also, in series [1], the inhibition was determined as 36.5%. Take `CCCCOc1cc(OCCCN(CC)CC)ccc1NC(=O)c1cc(-c2ccc(OC)cc2)nn1C`: in series [1], the inhibition is 32.4%. Same read-out and setting: then `CCCCOc1cc(OCCCN(CC)CC)ccc1NC(=O)c1cc(-c2ccc(Oc3ccc(Cl)cc3)cc2)nn1C`, with 49.7%; and `CCCCOc1cc(OCCCN(CC)CC)ccc1NC(=O)c1cc(-c2ccc(Oc3ccc(Cl)cc3)cc2)n[nH]1`, with “inactive”.
